From ChEMBL document CHEMBL1158343, “Synthesis, antimicrobial and antiviral evaluation of substituted imidazole derivatives” (Eur J Med Chem, 2009)
≈ marks a conversion by molar mass, not a printed value.

Columns and labels:
[1] = tested on: Candida albicans; test: Antimicrobial activity against Candida albicans after 48 hrs by tube dilution method; format: functional
Outline: (§1)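 Tube dilution in DMSO (stock 100 mg/ml) with serial dilutions; incubation 37 °C for 48 h for C. albicans (other organisms' times truncated in text). MIC read as lowest concentration inhibiting visible growth. Norfloxacin (bacteria) and fluconazole (fungi) as reference drugs.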

[2] = tested on: Staphylococcus aureus; test: Antimicrobial activity against Staphylococcus aureus after 24 hrs by tube dilution method; format: functional; outline: as §1
[3] = tested on: Aspergillus niger; test: Antimicrobial activity against Aspergillus niger after 7 days by tube dilution method; format: functional; conditions: 168 h; outline: as §1
[4] = tested on: Bacillus subtilis; test: Antimicrobial activity against Bacillus subtilis after 24 hrs by tube dilution method; format: functional; outline: as §1
[5] = tested on: Escherichia coli; test: Antimicrobial activity against Escherichia coli after 24 hrs by tube dilution method; format: functional; outline: as §1
[6] = Cytotoxicity against african green monkey Vero cells assessed as alteration in cell morphology; format: cell-based; conditions: chlorocebus sabaeus
Outline: (§2)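 Uninfected cell cultures tested in parallel with the CPE-reduction antiviral assay; cells grown to confluency, then serial compound dilutions added and incubated at 37 °C (3 days in the parallel antiviral set-up). Read-out is microscopic examination of morphology; value is the minimum cytotoxic concentration, the lowest causing a microscopically detectable alteration of normal cell morphology.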

[7] = tested on: Human alphaherpesvirus 1; test: Antiviral activity against thymidine kinase-deficient acyclovir-resistant HSV1 KOS infected in human HEL cells assessed as reduction in virus-induced cytopathogenicity after 3 days; format: functional, organism-based; conditions: Human alphaherpesvirus 1, KOS, 72 h
[8] = tested on: Sindbis virus; test: Antiviral activity against Sindbis virus infected in african green monkey Vero cells assessed as reduction in virus-induced cytopathogenicity after 3 days; format: functional, organism-based; conditions: 72 h
[9] = tested on: Respiratory syncytial virus; test: Antiviral activity against RSV infected in human HeLa cells assessed as reduction in virus-induced cytopathogenicity after 3 days; format: functional, organism-based; conditions: 72 h
[10] = tested on: Human alphaherpesvirus 1; test: Antiviral activity against HSV1 KOS infected in human HEL cells assessed as reduction in virus-induced cytopathogenicity after 3 days; format: functional, organism-based; conditions: Human alphaherpesvirus 1, KOS, 72 h
[11] = tested on: Punta Toro virus; test: Antiviral activity against Punta Toro virus infected in african green monkey Vero cells assessed as reduction in virus-induced cytopathogenicity after 3 days; format: functional, organism-based; conditions: 72 h
[12] = tested on: Coxsackievirus B4; test: Antiviral activity against Coxsackievirus B4 infected in african green monkey Vero cells assessed as reduction in virus-induced cytopathogenicity after 3 days; format: functional, organism-based; conditions: Enterovirus B, 72 h
[13] = tested on: Mammalian orthoreovirus 1; test: Antiviral activity against Reovirus 1 infected in african green monkey Vero cells assessed as reduction in virus-induced cytopathogenicity after 3 days; format: functional, organism-based; conditions: Mammalian orthoreovirus 1, Vero, 72 h
[14] = tested on: Vesicular stomatitis virus; test: Antiviral activity against VSV infected in human HEL cells assessed as reduction in virus-induced cytopathogenicity after 3 days; format: functional, organism-based; conditions: 72 h
[15] = tested on: Human respirovirus 3; test: Antiviral activity against Parainfluenza-3 virus infected in african green monkey Vero cells assessed as reduction in virus-induced cytopathogenicity after 3 days; format: functional, organism-based; conditions: Human respirovirus 3, Vero, 72 h
[16] = tested on: Human alphaherpesvirus 2; test: Antiviral activity against HSV2 G infected in human HEL cells assessed as reduction in virus-induced cytopathogenicity after 3 days; format: functional, organism-based; conditions: Human alphaherpesvirus 2, strain G, 72 h
[17] = Cytotoxicity against human HEL cells assessed as alteration in cell morphology; format: cell-based; outline: as §2
[18] = tested on: Coxsackievirus B4; test: Antiviral activity against Coxsackievirus B4 infected in human HeLa cells assessed as reduction in virus-induced cytopathogenicity after 3 days; format: functional, organism-based; conditions: Enterovirus B, 72 h
[19] = tested on: Vesicular stomatitis virus; test: Antiviral activity against VSV infected in human HeLa cells assessed as reduction in virus-induced cytopathogenicity after 3 days; format: functional, organism-based; conditions: 72 h
[20] = Cytotoxicity against human HeLa cells assessed as alteration in cell morphology; format: cell-based; outline: as §2

Structure (SMILES): O=[N+]([O-])c1cccc(-c2ncc[nH]2)c1
- MFC [1]: 264 µM (≈ 49.9 µg/mL)
- MIC [1]: 33 µM (≈ 6.24 µg/mL)
- MBC [2]: 33 µM (≈ 6.24 µg/mL)
- MIC [2]: 4 µM (≈ 0.757 µg/mL)
- MFC [3]: 264 µM (≈ 49.9 µg/mL)
- MIC [3]: 33 µM (≈ 6.24 µg/mL)
- MBC [4]: 33 µM (≈ 6.24 µg/mL)
- MIC [4]: 4 µM (≈ 0.757 µg/mL)
- MBC [5]: 33 µM (≈ 6.24 µg/mL)
- MIC [5]: 4 µM (≈ 0.757 µg/mL)

Structure (SMILES): Cc1cccc(-c2ncc[nH]2)c1C
- MFC [1]: 289 µM (≈ 49.8 µg/mL)
- MIC [1]: 72 µM (≈ 12.4 µg/mL)
- MBC [2]: 36 µM (≈ 6.2 µg/mL)
- MIC [2]: 4 µM (≈ 0.689 µg/mL)
- MFC [3]: 144 µM (≈ 24.8 µg/mL)
- MIC [3]: 17 µM (≈ 2.93 µg/mL)
- MBC [4]: 36 µM (≈ 6.2 µg/mL)
- MIC [4]: 4 µM (≈ 0.689 µg/mL)
- MBC [5]: 36 µM (≈ 6.2 µg/mL)
- MIC [5]: 4 µM (≈ 0.689 µg/mL)

Structure (SMILES): O=C(c1ccc([N+](=O)[O-])cc1)n1ccnc1-c1ccccc1[N+](=O)[O-]
- MFC [1]: 295 µM (≈ 99.8 µg/mL)
- MIC [1]: 36 µM (≈ 12.2 µg/mL)
- MBC [2]: 295 µM (≈ 99.8 µg/mL)
- MIC [2]: 36 µM (≈ 12.2 µg/mL)
- MCC [6]: > 100 µg/mL
- EC50 [7]: > 100 µg/mL
- EC50 [8]: > 100 µg/mL
- EC50 [9]: > 100 µg/mL
- EC50 [10]: > 100 µg/mL
- MFC [3]: 73 µM (≈ 24.7 µg/mL)
- MIC [3]: 4 µM (≈ 1.35 µg/mL)
- EC50 [11]: > 100 µg/mL
- MBC [4]: 295 µM (≈ 99.8 µg/mL)
- MIC [4]: 36 µM (≈ 12.2 µg/mL)
- EC50 [12]: > 100 µg/mL
- EC50 [13]: > 100 µg/mL
- EC50 [14]: > 100 µg/mL
- EC50 [15]: > 100 µg/mL
- EC50 [16]: > 100 µg/mL
- MCC [17]: > 100 µg/mL
- EC50 [18]: > 100 µg/mL
- EC50 [19]: > 100 µg/mL
- MCC [20]: > 100 µg/mL
- MBC [5]: 295 µM (≈ 99.8 µg/mL)
- MIC [5]: 36 µM (≈ 12.2 µg/mL)

Structure (SMILES): Clc1ccc(-c2ncc[nH]2)cc1
- MFC [1]: 280 µM (≈ 50 µg/mL)
- MIC [1]: 35 µM (≈ 6.25 µg/mL)
- MBC [2]: 35 µM (≈ 6.25 µg/mL)
- MIC [2]: 4 µM (≈ 0.714 µg/mL)
- MFC [3]: 561 µM (≈ 100 µg/mL)
- MIC [3]: 702 µM (≈ 125 µg/mL)
- MBC [4]: 702 µM (≈ 125 µg/mL)
- MIC [4]: 8 µM (≈ 1.43 µg/mL)
- MBC [5]: 702 µM (≈ 125 µg/mL)
- MIC [5]: 8 µM (≈ 1.43 µg/mL)

Structure (SMILES): Brc1ccc(-c2ncc[nH]2)cc1
- MFC [1]: 224 µM (≈ 50 µg/mL)
- MIC [1]: 28 µM (≈ 6.25 µg/mL)
- MBC [2]: 28 µM (≈ 6.25 µg/mL)
- MIC [2]: 3 µM (≈ 0.669 µg/mL)
- MFC [3]: 112 µM (≈ 25 µg/mL)
- MIC [3]: 14 µM (≈ 3.12 µg/mL)
- MBC [4]: 28 µM (≈ 6.25 µg/mL)
- MIC [4]: 3 µM (≈ 0.669 µg/mL)
- MBC [5]: 28 µM (≈ 6.25 µg/mL)
- MIC [5]: 3 µM (≈ 0.669 µg/mL)

Structure (SMILES): Clc1cccc(-c2ncc[nH]2)c1
- MFC [1]: 280 µM (≈ 50 µg/mL)
- MIC [1]: 35 µM (≈ 6.25 µg/mL)
- MBC [2]: 35 µM (≈ 6.25 µg/mL)
- MIC [2]: 4 µM (≈ 0.714 µg/mL)
- MFC [3]: 280 µM (≈ 50 µg/mL)
- MIC [3]: 35 µM (≈ 6.25 µg/mL)
- MBC [4]: 140 µM (≈ 25 µg/mL)
- MIC [4]: 17 µM (≈ 3.04 µg/mL)
- MBC [5]: 561 µM (≈ 100 µg/mL)
- MIC [5]: 702 µM (≈ 125 µg/mL)

Structure (SMILES): O=C(O)c1ccccc1-c1ncc[nH]1
- MFC [1]: 526 µM (≈ 99 µg/mL)
- MIC [1]: 66 µM (≈ 12.4 µg/mL)
- MBC [2]: 531 µM (≈ 99.9 µg/mL)
- MIC [2]: 4 µM (≈ 0.753 µg/mL)
- MFC [3]: 265 µM (≈ 49.9 µg/mL)
- MIC [3]: 33 µM (≈ 6.21 µg/mL)
- MBC [4]: 33 µM (≈ 6.21 µg/mL)
- MIC [4]: 4 µM (≈ 0.753 µg/mL)
- MBC [5]: 265 µM (≈ 49.9 µg/mL)
- MIC [5]: 4 µM (≈ 0.753 µg/mL)

Structure (SMILES): O=[N+]([O-])c1ccccc1-c1ncc[nH]1
- MFC [1]: 264 µM (≈ 49.9 µg/mL)
- MIC [1]: 33 µM (≈ 6.24 µg/mL)
- MBC [2]: 33 µM (≈ 6.24 µg/mL)
- MIC [2]: 4 µM (≈ 0.757 µg/mL)
- MFC [3]: 264 µM (≈ 49.9 µg/mL)
- MIC [3]: 33 µM (≈ 6.24 µg/mL)
- MBC [4]: 33 µM (≈ 6.24 µg/mL)
- MIC [4]: 4 µM (≈ 0.757 µg/mL)
- MBC [5]: 33 µM (≈ 6.24 µg/mL)
- MIC [5]: 4 µM (≈ 0.757 µg/mL)

Structure (SMILES): O=C(c1ccc([N+](=O)[O-])cc1)n1ccnc1-c1ccccc1Cl
- MFC [1]: 152 µM (≈ 49.8 µg/mL)
- MIC [1]: 38 µM (≈ 12.5 µg/mL)
- MBC [2]: 19 µM (≈ 6.23 µg/mL)
- MIC [2]: 2 µM (≈ 0.655 µg/mL)
- MCC [6]: > 100 µg/mL
- EC50 [7]: > 100 µg/mL
- EC50 [8]: > 100 µg/mL
- EC50 [9]: > 100 µg/mL
- EC50 [10]: > 100 µg/mL
- MFC [3]: 76 µM (≈ 24.9 µg/mL)
- MIC [3]: 9 µM (≈ 2.95 µg/mL)
- EC50 [11]: > 100 µg/mL
- MBC [4]: 19 µM (≈ 6.23 µg/mL)
- MIC [4]: 2 µM (≈ 0.655 µg/mL)
- EC50 [12]: > 100 µg/mL
- EC50 [13]: > 100 µg/mL
- EC50 [14]: > 100 µg/mL
- EC50 [15]: > 100 µg/mL
- EC50 [16]: > 100 µg/mL
- MCC [17]: > 100 µg/mL
- EC50 [18]: > 100 µg/mL
- EC50 [19]: > 100 µg/mL
- MCC [20]: > 100 µg/mL
- MBC [5]: 19 µM (≈ 6.23 µg/mL)
- MIC [5]: 2 µM (≈ 0.655 µg/mL)

Structure (SMILES): Clc1ccccc1-c1ncc[nH]1
- MFC [1]: 561 µM (≈ 100 µg/mL)
- MIC [1]: 702 µM (≈ 125 µg/mL)
- MBC [2]: 561 µM (≈ 100 µg/mL)
- MIC [2]: 35 µM (≈ 6.25 µg/mL)
- MFC [3]: 280 µM (≈ 50 µg/mL)
- MIC [3]: 35 µM (≈ 6.25 µg/mL)
- MBC [4]: 561 µM (≈ 100 µg/mL)
- MIC [4]: 702 µM (≈ 125 µg/mL)
- MBC [5]: 561 µM (≈ 100 µg/mL)
- MIC [5]: 702 µM (≈ 125 µg/mL)
